Published values of several laboratories.
Lines come from different studies, so protocols differ.
Target: Dual specificity mitogen-activated protein kinase kinase 4 (MAP2K4, Homo sapiens, UniProt P45985)
Residues used in one study (P45985 1-399): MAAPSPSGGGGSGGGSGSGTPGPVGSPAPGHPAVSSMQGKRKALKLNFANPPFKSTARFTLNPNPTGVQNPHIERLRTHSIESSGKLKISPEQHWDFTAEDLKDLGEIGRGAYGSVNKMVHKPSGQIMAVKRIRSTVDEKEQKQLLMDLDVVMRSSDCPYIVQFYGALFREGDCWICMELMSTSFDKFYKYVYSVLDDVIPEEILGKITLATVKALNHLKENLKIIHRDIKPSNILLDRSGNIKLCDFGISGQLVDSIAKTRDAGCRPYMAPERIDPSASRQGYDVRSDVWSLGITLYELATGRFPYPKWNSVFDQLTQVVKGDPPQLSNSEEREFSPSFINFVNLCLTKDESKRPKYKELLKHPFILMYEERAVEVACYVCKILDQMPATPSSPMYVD

O=C(c1ccc(Nc2ncc(Cl)c(-c3ccc(Cl)s3)n2)cc1)N1CCC(N2CCCC2)CC1  remaining binding (binding; competition with immobilised ligand; 1 µM): 42%
Nc1ncc2c(n1)-c1c([nH]c3ccc(C#CC4CC4)cc13)CCCC2  remaining binding (binding; competition with immobilised ligand; 1 µM): 24%
c1cnn2ncc(-c3ccnc(N4CCC45COC5)n3)c2c1  remaining binding (binding; 1 µM): 62%
CS(=O)(=O)NCC[C@H](NC(=O)c1cncc2c1cnn2-c1ccc(F)cc1)c1ccnc(S(C)(=O)=O)c1  remaining binding (cell-free assay; competition with immobilised ligand; 1 µM): 100%
CN(C)c1ncc(F)c(-c2cnn3ncccc23)n1  remaining binding (binding; 1 µM): 100%
Cn1cc(Cl)c2c(Oc3c(F)cc(Nc4cc(Cl)nc(N)n4)cc3F)ccnc21  remaining binding (cell-free assay; competition with immobilised ligand; 0.1 µM): 80%
O=C(c1ccc(Nc2nccc(-c3cc4ccccc4s3)n2)cc1)N1CCC(N2CCCC2)CC1  remaining binding (binding; competition with immobilised ligand; 1 µM): 78%
O=C(NCC1CCOCC1)c1n[nH]cc1NC(=O)c1c(F)cccc1F  remaining binding (binding; competition with immobilised ligand; 1 µM): 68%
CO[C@H]1CC[C@H](CNc2ccc(S(=O)(=O)NC(=O)c3ccc(N4CCN(CC5=C(c6ccc(Cl)cc6)CC(C)(C)CC5)CC4)cc3Oc3cnc4[nH]ccc4c3)cc2[N+](=O)[O-])CC1  remaining binding (cell-free assay; competition with immobilised ligand; 1 µM): 98%
N[C@H]1CCN(c2nccc(-c3cnn4ncccc34)n2)C1  remaining binding (binding; 1 µM): 86%
C=CC(=O)N1CCC(C(=O)NCC(=O)N2CCN(c3nc(-c4cnc(N)nc4C(F)F)nc(N4CCOCC4)n3)CC2)CC1  remaining binding (binding; competition with immobilised ligand; 1 µM): 100%
CN(c1nccc(-c2cnn3ncccc23)n1)C1CC1  remaining binding (binding; 1 µM): 100%
COc1cnc(Nc2cccc(S(N)(=O)=O)c2)nc1N1CCN(c2ccccc2)C(=O)C1  remaining binding (binding; competition with immobilised ligand; 1 µM): 71%
Nc1c(C(=O)NCc2ccc(C(=O)NCCCC3CCCCC3)cc2)cnn1-c1ccccc1  remaining binding (cell-free assay; competition with immobilised ligand; 0.1 µM): 100%
C[C@@H]1CCN(c2nccc(-c3cnn4ncccc34)n2)C1  remaining binding (binding; 1 µM): 69%
CC1=C(C#N)C(c2ccc3c(c2)c(NC(=O)c2ccccc2C)nn3C)C(C#N)=C(C)N1  remaining binding (cell-free assay; competition with immobilised ligand; 1 µM): 79%
CNC(=O)[C@@H]1CC[C@@H](n2c(-c3ccc4cnccc4c3)nc3ccc(C(=O)NCc4cccc(C(N)=O)c4)cc32)C1  remaining binding (binding; competition with immobilised ligand; 1 µM): 100%
CCN1CCN(Cc2ccc(C(=O)Nc3ccc(C)c(Oc4ccc5c(c4)CC(=O)N5)c3)cc2C(F)(F)F)CC1  remaining binding (binding; competition with immobilised ligand; 1 µM): 100%
O=C(NCCCN1CCOCC1)c1ccc(Nc2ncc(Cl)c(-c3ccc(Cl)s3)n2)cc1  remaining binding (binding; competition with immobilised ligand; 1 µM): 56%
CN(C)c1nccc(-c2cnc3ncccn23)n1  remaining binding (binding; 1 µM): 84%
Cc1cc(C)c(-n2ccn3nc(-c4cccnc4)cc23)cc1NC(=O)c1cc(C#N)cc(S(F)(F)(F)(F)F)c1  remaining binding (cell-free assay; competition with immobilised ligand; 0.1 µM): 74.7%
